The species entered for one assay is Sus scrofa. Nature of the assay: Uncompetitive inhibition of fully reduced pig PAP using pNPP as substrate by UV-vis spectrophotometric analysis. A digest of the protocol:
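Pig PAP purified from the uterine fluid of a pregnant sow. Assays ran at pH 4.9 in 0.1 M sodium acetate with 25% DMSO, at 25 °C. pNPP was 1–12.5 mM (six levels) and inhibitor 50–300 μM. Rates were read at 405 nm. Kiuc came from a general inhibition equation fit.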

The target of assay [1] is T1, Fe(3+)-Zn(2+) purple acid phosphatase (Phaseolus vulgaris) (UniProt P80366).
T1 sequence (whole entry): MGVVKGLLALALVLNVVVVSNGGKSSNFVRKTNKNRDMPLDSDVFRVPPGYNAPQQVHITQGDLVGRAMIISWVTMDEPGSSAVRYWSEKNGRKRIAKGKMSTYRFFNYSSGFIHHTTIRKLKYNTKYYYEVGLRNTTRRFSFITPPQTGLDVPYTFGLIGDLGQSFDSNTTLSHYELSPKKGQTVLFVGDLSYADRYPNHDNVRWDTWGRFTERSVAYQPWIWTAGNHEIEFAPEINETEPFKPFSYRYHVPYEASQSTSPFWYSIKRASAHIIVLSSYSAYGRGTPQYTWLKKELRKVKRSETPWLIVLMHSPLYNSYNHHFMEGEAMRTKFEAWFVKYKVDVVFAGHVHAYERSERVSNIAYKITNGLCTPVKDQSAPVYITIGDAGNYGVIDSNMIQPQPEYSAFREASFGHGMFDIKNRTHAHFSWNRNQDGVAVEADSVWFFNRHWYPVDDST
Description: Competitive inhibition of red kidney bean PAP using pNPP as substrate by UV-vis spectrophotometric analysis. A digest of the protocol: (§1)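 Red kidney bean (Phaseolus vulgaris) PAP purified from the beans and used at 7.4 nM. Assays ran at pH 4.9 in 0.1 M sodium acetate with 25% DMSO, at 25 °C. Substrate was pNPP at 1, 3, 5, 7.5, 10 and 12.5 mM, with inhibitor at 50–300 μM. Product formation was read at 405 nm. Kic and Kiuc came from non-linear regression to the general inhibition equation.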

A short description of assay [2]: Inhibition of pig PAP. More on the design: species or system Sus scrofa.
For assay [3], the target named is T2, Fe(3+)-Zn(2+) purple acid phosphatase (Phaseolus vulgaris, UniProt P80366).
T2 sequence (P80366 whole entry): T1 sequence (whole entry)
Description: Inhibition of red kidney bean PAP. A digest of the protocol: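 PAP purified from Phaseolus vulgaris beans, used at 7.4 nM in 0.1 M sodium acetate pH 4.9 with 25% DMSO at 25 °C. pNPP substrate at 1, 3, 5, 7.5, 10 and 12.5 mM, inhibitor 50–300 μM. Product formation read at 405 nm. Kic and Kiuc came from a non-linear regression to the general inhibition equation.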

Assay [4] addresses T1, Fe(3+)-Zn(2+) purple acid phosphatase (Phaseolus vulgaris). Nature of the assay: Uncompetitive inhibition of red kidney bean PAP using pNPP as substrate by UV-vis spectrophotometric analysis. A digest of the protocol:
as §1

For `O=C(O)c1cn(Cc2ccc(Cl)cc2)nn1`, in the assay listed under Sus scrofa, the Kiuc was determined as 103 µM. The compound further had a Kic in assay [1] of 1070 µM. `O=P(O)(O)O` [PHOSPHORIC ACID]: the Ki in assay [2] and in assay [3] was 2000 µM throughout. Regarding `O=C(O)c1cn(Cc2ccccc2)nn1`, the Kiuc in the assay filed under Sus scrofa was found to be 23 µM; in assay [4], 963 µM.

As for `CC(=O)c1sc(C)nc1-c1ccc(C)cc1`, the Ki was 42 µM in assay [2] and 340 µM in assay [3].

For VANADATE ION, the values for the inhibition constant Ki in assay [2] and in assay [3] were 40 µM and 30 µM, respectively. In the assay listed under Sus scrofa, `Cc1ccc(Cn2cc(C(=O)O)nn2)cc1` returned a Kiuc of 76 µM. Also, the Kic in assay [1] stood at 951 µM.

`O=C(O)c1cn(Cc2cccc3ccccc23)nn1` came in with a Kiuc in the assay listed under Sus scrofa of 184 µM. In assay [1], this compound displayed a Kic of 2280 µM.

Regarding `O=C(O)c1cn(Cc2ccccc2Cl)nn1`, the Kiuc in the assay listed under Sus scrofa was 276 µM. The compound further had a Kic in assay [1] of 438 µM.

In turn, `COc1ccc(Cn2cc(C(=O)O)nn2)cc1` registered a Kiuc in the assay filed under Sus scrofa of 48 µM.

As usually defined, the Ki is the dissociation constant of the complex between target and ligand, obtained from inhibition or displacement. The low end stands for tighter binding, the high end for weaker binding.

Values taken from ChEMBL document CHEMBL4368889, “Synthesis and evaluation of novel purple acid phosphatase inhibitors” (Medchemcomm, 2019).
